The source made the active and inactive calls. The calls are words filed in the database; no cut-off is given here. Where a SMILES comes first, the peptide text is derived from it. [ ]: non-standard residue; d: D form. Phe(3-F) = N[C@@H](Cc1cccc(F)c1)C(=O)O; Arg(Me) = CNC(=N)NCCC[C@H](N)C(=O)O; Hyp = O=C(O)[C@@H]1C[C@@H](O)CN1; Aib = CC(C)(N)C(=O)O; azaGly = NNC(=O)O
Key:
[1] = system: Rattus norvegicus; test: Inhibition of testosterone levels in Crl:CD(SD) rat plasma assessed as plasma testosterone level <0.04 ng/ml at 30 pmol/hr, sc administered as continuous dosing through alzet osmotic pump for 1 week by radio-immunoassay; assay type: functional, organism-based
Method in brief: (§1)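 Peptide dissolved in 50% DMSO at 3, 10, 30 or 100 µM, loaded into ALZET osmotic pumps for 3 to 100 pmol/h. Pumps implanted sc in 5 Crl:CD(SD) male rats. Plasma testosterone measured by RIA after 1 or 4 weeks. Values below the 0.04 ng/mL detection limit were treated as 0.04. Count of rats below the limit.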

[2] = Plasma concentration in Sprague-Dawley rat at 1 mg/kg, iv after 5 mins by LC/MS analysis; assay type: ADME, organism-based
Method in brief: (§2)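 Single intravenous 1 mg/kg bolus to SD rats (n=3 per group). Blood sampled at 5, 10, 15, 30 min and 1, 2, 4, 8, 24 h. Plasma deproteinized with 0.2% formic acid/methanol (1:4, v/v) plus acetonitrile, spun 15,000 rpm for 5 min, supernatant treated with 0.4% aqueous formic acid and spun again, then quantified by LC/MS. Noncompartmental parameters per rat, reported as mean ± SD.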

[3] = Tmax in Sprague-Dawley rat plasma at 1 mg/kg, sc by LC/MS analysis; assay type: ADME, organism-based
Method in brief: (§3)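 Single subcutaneous 1 mg/kg dose to SD rats (n=3 per group). Plasma drawn at 5, 10, 15, 30 min and 1, 2, 4, 8, 24 h. Proteins removed with 0.2% formic acid/methanol (1:4, v/v) plus acetonitrile, centrifuged, supernatant diluted in 0.4% aqueous formic acid, then measured by LC/MS. Noncompartmental analysis per rat, mean ± SD.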

[4] = Volume of distribution in steady state in Sprague-Dawley rat plasma at 1 mg/kg, iv up to 24 hrs by LC/MS analysis; assay type: ADME, organism-based; settings: read-out: Vdss; method in brief: as §2
[5] = AUC (0 to 24 hrs) in Sprague-Dawley rat plasma at 1 mg/kg, sc by LC/MS analysis; assay type: ADME, organism-based; design: dose 1 mg/kg, time < 24 hr, route subcutaneous; method in brief: as §3
[6] = biological target: KiSS-1 receptor (Rattus norvegicus, UniProt Q924U1); test: Agonist activity at rat KISS1R expressed in CHO/dhfr cells assessed as increase in intracellular Ca2+ levels measured for 180 secs by Fluo 3-AM dye based FLIPR assay; assay type: functional, cell-based
[7] = biological target: KiSS-1 receptor (Homo sapiens, UniProt Q969F8); test: Agonist activity at human KISS1R expressed in CHO/dhfr cells assessed as increase in intracellular Ca2+ levels measured for 180 secs by Fluo 3-AM dye based FLIPR assay; assay type: functional, cell-based
Method in brief: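 CHO cells expressing human KISS1R; FLIPR recording of ligand-induced [Ca2+]i rise over time. Maximum response taken and expressed as percent of the response to a maximal concentration of metastin(45-54). EC50 = concentration giving half-maximal mobilization, from nonlinear regression of smoothed data. Reported as ratio to the metastin(45-54) EC50.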

[8] = MRT in Sprague-Dawley rat plasma at 1 mg/kg, sc by LC/MS analysis; assay type: ADME, organism-based; method in brief: as §3
[9] = Cmax in Sprague-Dawley rat plasma at 1 mg/kg, sc by LC/MS analysis; assay type: ADME, organism-based; design: dose 1 mg/kg, route subcutaneous; method in brief: as §3
[10] = system: Rattus norvegicus; test: Inhibition of testosterone levels in Crl:CD(SD) rat plasma assessed as plasma testosterone level <0.04 ng/ml at 10 pmol/hr, sc administered as continuous dosing through alzet osmotic pump for 1 week by radio-immunoassay; assay type: functional, organism-based; method in brief: as §1
[11] = AUC (0 to 24 hrs) in Sprague-Dawley rat plasma at 1 mg/kg, iv up to 24 hrs by LC/MS analysis; assay type: ADME, organism-based; design: dose 1 mg/kg, time < 24 hr, route intravenous; method in brief: as §2
[12] = Solubility of the compound in water at 20 mg/ml; assay type: physicochemical; settings: buffer
[13] = Bioavailability in Sprague-Dawley rat plasma at 1 mg/kg, sc up to 24 hrs by LC/MS analysis; assay type: ADME, organism-based; method in brief: as §3
[14] = MRT in Sprague-Dawley rat plasma at 1 mg/kg, iv by LC/MS analysis; assay type: ADME, organism-based; method in brief: as §2
[15] = Total clearance in Sprague-Dawley rat plasma at 1 mg/kg, iv up to 24 hrs by LC/MS analysis; assay type: ADME, organism-based; method in brief: as §2
[16] = system: Rattus norvegicus; test: Inhibition of testosterone levels in CD(SD) rat assessed as plasma testosterone level <0.04 ng/ml at 0.01 nmol/hr, sc administered continuously for 6 days through alzet osmotic pump measured after 6 days by radio-immunoassay; assay type: functional, organism-based
[17] = system: Rattus norvegicus; test: Inhibition of testosterone levels in CD(SD) rat assessed as plasma testosterone level <0.04 ng/ml at 0.03 nmol/hr, sc administered continuously for 6 days through alzet osmotic pump measured after 6 days by radio-immunoassay; assay type: functional, organism-based
[18] = Inhibition of testosterone levels in sc dosed Crl:CD(SD) rat plasma assessed as compound dosing causing plasma testosterone level <0.04 ng/ml in all tested animals administered as continuous dosing through alzet osmotic pump for 1 to 4 weeks by radio-immunoassay; assay type: functional
[19] = Conformational changes of the compound in distilled water assessed as decrease in beta-sheet content at 0.1 mg/ml by preliminary circular dichroism analysis; design: scale not given: the % may be the effect or the level left
[20] = Solubility of the compound in water up to 500 mg/ml; assay type: physicochemical; settings: buffer
[21] = system: Rattus norvegicus; test: Inhibition of testosterone levels in Crl:CD(SD) rat plasma assessed as plasma testosterone level <0.04 ng/ml at 30 pmol/hr, sc administered as continuous dosing through alzet osmotic pump for 4 weeks by radio-immunoassay; assay type: functional, organism-based; method in brief: as §1
[22] = system: Rattus norvegicus; test: Inhibition of testosterone levels in Crl:CD(SD) rat plasma assessed as plasma testosterone level <0.04 ng/ml at 3 pmol/hr, sc administered as continuous dosing through alzet osmotic pump for 1 week by radio-immunoassay; assay type: functional, organism-based; method in brief: as §1

Sequence of KiSS-1 receptor (Homo sapiens, UniProt Q969F8) (Q969F8 whole entry): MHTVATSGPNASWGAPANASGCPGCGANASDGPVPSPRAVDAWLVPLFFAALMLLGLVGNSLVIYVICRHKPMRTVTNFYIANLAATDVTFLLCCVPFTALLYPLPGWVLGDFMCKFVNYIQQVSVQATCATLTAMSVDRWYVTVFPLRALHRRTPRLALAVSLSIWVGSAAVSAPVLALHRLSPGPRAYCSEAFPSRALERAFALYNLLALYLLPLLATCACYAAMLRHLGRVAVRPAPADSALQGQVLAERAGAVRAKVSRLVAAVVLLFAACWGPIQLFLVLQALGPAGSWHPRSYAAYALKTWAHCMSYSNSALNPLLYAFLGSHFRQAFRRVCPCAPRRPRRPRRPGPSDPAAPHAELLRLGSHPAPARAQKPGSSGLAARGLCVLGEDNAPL
Sequence of KiSS-1 receptor (Rattus norvegicus, UniProt Q924U1) (Q924U1 whole entry): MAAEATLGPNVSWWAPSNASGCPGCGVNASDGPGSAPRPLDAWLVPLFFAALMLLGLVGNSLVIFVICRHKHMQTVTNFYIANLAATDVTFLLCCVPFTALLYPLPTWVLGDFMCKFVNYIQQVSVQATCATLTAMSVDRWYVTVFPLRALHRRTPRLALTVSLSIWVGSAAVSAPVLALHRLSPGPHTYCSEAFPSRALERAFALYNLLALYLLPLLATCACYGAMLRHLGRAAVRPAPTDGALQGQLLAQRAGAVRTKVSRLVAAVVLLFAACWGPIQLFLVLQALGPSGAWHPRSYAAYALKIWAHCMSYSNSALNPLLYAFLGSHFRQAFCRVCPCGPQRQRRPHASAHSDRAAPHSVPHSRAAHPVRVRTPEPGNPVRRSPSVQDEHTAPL

| SMILES | inhibition [1] | concentration at 5 min [2] | Tmax [3] | Vd [4] | AUC(0-t) at 24 h [5] | EC50 [6] | EC50 [7] | MRT [8] | Cmax [9] | inhibition [10] | AUC(0-t) at 24 h [11] | solubility [12] | bioavailability [13] | MRT [14] | clearance [15] | inhibition [16] | inhibition [17] | other results |
| --- | --- | --- | --- | --- | --- | --- | --- | --- | --- | --- | --- | --- | --- | --- | --- | --- | --- | --- |
| CNC(=N)NCCC[C@H](NC(=O)[C@H](CC(C)C)NC(=O)NNC(=O)[C@H](Cc1cccc(F)c1)NC(=O)[C@@H](NC(=O)[C@H](CC(N)=O)NC(=O)[C@H](CCC(=O)O)NC(=O)[C@@H](Cc1ccc(O)cc1)NC(C)=O)[C@@H](C)O)C(=O)N[C@@H](Cc1c[nH]c2ccccc12)C(N)=O (Ac-[dY]ENT[Phe(3-F)][azaGly]L[Arg(Me)]W-NH2) | Active | 2630 ng/mL | 23.4 min | 0.406 L/kg | 1260 ng·h/mL | 20 nM | 0.47 nM | 1.09 h | 703 ng/mL | Active | 1330 ng·h/mL | Insoluble | 94.5% | 31.8 min | 12.8 mL/min/kg | Active | – | – |
| CNC(=N)NCCC[C@H](NC(=O)[C@H](CC(C)C)NC(=O)NNC(=O)[C@H](Cc1ccccc1)NC(=O)[C@@H](NC(=O)[C@H](CC(N)=O)NC(=O)CNC(=O)[C@@H](Cc1ccc(O)cc1)NC(C)=O)[C@@H](C)O)C(=O)N[C@@H](Cc1c[nH]c2ccccc12)C(N)=O (Ac-[dY]GNTF[azaGly]L[Arg(Me)]W-NH2) | – | – | – | – | – | 46 nM | 5.2 nM | – | – | – | – | Soluble | – | – | – | – | Active | – |
| CNC(=N)NCCC[C@H](NC(=O)[C@H](CC(C)C)NC(=O)NNC(=O)[C@H](Cc1cccc(F)c1)NC(=O)[C@@H](NC(=O)[C@H](CC(N)=O)NC(=O)[C@H](CCCCN)NC(=O)[C@@H](Cc1ccc(O)cc1)NC(C)=O)[C@@H](C)O)C(=O)N[C@@H](Cc1c[nH]c2ccccc12)C(N)=O (Ac-[dY]KNT[Phe(3-F)][azaGly]L[Arg(Me)]W-NH2) | – | – | – | – | – | 7.1 nM | 0.43 nM | – | – | – | – | Soluble | – | – | – | – | – | – |
| CNC(=N)NCCC[C@H](NC(=O)[C@H](CC(C)C)NC(=O)NNC(=O)[C@H](Cc1ccccc1)NC(=O)[C@@H](NC(=O)[C@H](CC(N)=O)NC(=O)C(C)(C)NC(=O)[C@@H](Cc1ccc(O)cc1)NC(C)=O)[C@@H](C)O)C(=O)N[C@@H](Cc1c[nH]c2ccccc12)C(N)=O (Ac-[dY][Aib]NTF[azaGly]L[Arg(Me)]W-NH2) | – | – | – | – | – | 17 nM | 2.4 nM | – | – | – | – | Soluble | – | – | – | – | Active | – |
| CNC(=N)NCCC[C@H](NC(=O)[C@H](CC(C)C)NC(=O)NNC(=O)[C@H](Cc1cccc(F)c1)NC(=O)[C@@H](NC(=O)[C@H](CC(N)=O)NC(=O)[C@@H]1C[C@@H](O)CN1C(=O)[C@@H](Cc1ccc(O)cc1)NC(C)=O)[C@@H](C)O)C(=O)N[C@@H](Cc1c[nH]c2ccccc12)C(N)=O (Ac-[dY][Hyp]NT[Phe(3-F)][azaGly]L[Arg(Me)]W-NH2) | – | – | – | – | – | 8.5 nM | 0.75 nM | – | – | – | – | – | – | – | – | Active | – | – |
| CNC(=N)NCCC[C@H](NC(=O)[C@H](CC(C)C)NC(=O)NNC(=O)[C@H](Cc1ccccc1)NC(=O)[C@@H](NC(=O)[C@H](CC(N)=O)NC(=O)[C@@H]1C[C@@H](O)CN1C(=O)[C@@H](Cc1ccc(O)cc1)NC(C)=O)[C@@H](C)O)C(=O)N[C@@H](Cc1c[nH]c2ccccc12)C(N)=O [TAK-448] | Active | 2850 ng/mL | 19.8 min | 0.403 L/kg | 679 ng·h/mL | 36 nM | 5.2 nM | 1.21 h | 342 ng/mL | Active | 1550 ng·h/mL | Soluble | 43.9% | 37.2 min | 10.8 mL/min/kg | Active | – | MED [18]: 30 pmol/h; Activity [19]: 21.9%; solubility [20]: Soluble; inhibition [21]: Active; inhibition [22]: Active |

Source: ChEMBL document CHEMBL3860048 (J Med Chem, 2016)
